Source: PubChem (The Scripps Research Institute Molecular Screening Center)
Jurkat viability = cytotoxicity toward Jurkat cells; hit rate 1.2% among 56,000; Jurkat E6.1 viability, ATP luminescence, 48 h; inhibition, % at 4 µM;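 active = inhibition above the mean inhibition of all tested compounds plus 3 SD, cut at about 28% in these data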
RORA act = activates the human nuclear receptor RORA; CHO-K1 Gal4-RORA LBD luciferase reporter, luminescence; percent increase over mock-subtracted basal signal; AID 560; hit rate 1.5% among 65,000; activation, % at 10 µM; P35398;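 active = activation above the mean of all tested compounds plus 3 SD, cut at about 49% in these data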;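 also: 0% = DMSO-treated RORA cells and 100% = added signal equal to DMSO minus mock-transfected cells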
HEK293 NFkB inh = inhibitors of the PMA/ionomycin-induced NF-kB reporter in HEK293 cells | inhibition, % at 3 µM | HEK-293 NF-kB luciferase reporter, luminescence | hit rate 0.21% among 62,000;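 active = inhibition above the mean of all tested compounds plus 3 SD, cut at about 40% in these data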;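 also: 0% = stimulated DMSO wells and 100% = 10 µM reference inhibitor 5653914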
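System – HEK-293 cells with stable firefly luciferase reporter driven by four HIV NF-kB elements · Doses – one dose, 3 µM · Schedule – 1 h compound pre-incubation, 16 h PMA/ionomycin at 37 °C · Technique – luminescence from luciferase substrate reagent · Measure – percent inhibition normalized per plate to DMSO and reference-inhibitor controls · Replicates – tested once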
SF-1 act = SF-1 (human) activation | Q13285 | AID 522 | hit rate 1.9% among 65,000 | CHO-K1 Gal4-SF-1 LBD luciferase reporter; % increase over DMSO SF-1-specific signal | activation, % at 10 µM;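 active = activation above the mean activation of all tested compounds plus 3 SD, cut at about 50% in these data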
Target sequence (Q13285 whole entry, looked up, the tested form may be a part): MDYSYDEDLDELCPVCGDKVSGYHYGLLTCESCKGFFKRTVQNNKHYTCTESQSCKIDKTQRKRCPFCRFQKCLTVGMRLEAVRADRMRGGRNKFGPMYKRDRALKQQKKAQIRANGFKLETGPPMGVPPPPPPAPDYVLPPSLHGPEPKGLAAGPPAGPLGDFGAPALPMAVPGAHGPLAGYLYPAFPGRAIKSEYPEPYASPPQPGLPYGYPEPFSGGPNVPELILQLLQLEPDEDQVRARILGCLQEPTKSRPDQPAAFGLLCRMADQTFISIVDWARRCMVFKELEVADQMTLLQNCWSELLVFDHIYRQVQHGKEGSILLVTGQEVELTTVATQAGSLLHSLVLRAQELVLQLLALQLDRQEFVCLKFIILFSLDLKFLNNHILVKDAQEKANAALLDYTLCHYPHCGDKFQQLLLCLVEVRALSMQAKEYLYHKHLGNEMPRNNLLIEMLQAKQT
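Test system: CHO-K1 cells with Gal4–hSF-1 LBD chimera plus Gal4-driven luciferase; Input: 4,000 cells/well; Compound: 10 µM only; Times: 20 h compound treatment, 37 °C; Measured by: steady-glow luciferase luminescence, read after 15 min reagent incubation; Measure: percent activation versus DMSO; Control set: DMSO and mock-transfected background; Replicates: one test per compound.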
Active calls of the source: *; x = not tested or not shown. A selection: hits, their analogues and other compounds. The true share with any hit is near 3.9%.

SMILES | Jurkat viability | RORA act | HEK293 NFkB inh | SF-1 act
CCOc1cccc(C(=O)Nc2ccccc2N2CCN(C(=O)C(C)C)CC2)c1 | -5 | -8 | 2 | -18
O=S(=O)(Nc1ccc2c(c1)OCO2)c1ccc(Br)s1 | 7 | 9 | 11 | 2
CCCCN(C)C(=O)c1c[nH]c2ccc(S(=O)(=O)N3CCOCC3)cc2c1=O | 1 | 0 | 14 | 11
O=C(COC(=O)C1CCCCC1C(=O)N1CCc2ccccc21)NCc1ccco1 (stereo unspecified) | -4 | -18 | 11 | -7
Cc1ccc(-c2cnc(NC(=O)CCC(=O)N3CCCCC3)n2C)cc1 | 3 | -77 | 65* | -65
O=C(COC(=O)c1ccccc1S(=O)(=O)N1CCCCC1)NCC(F)(F)F | 12 | -23 | -19 | 13
CN(C)S(=O)(=O)c1ccc(S(=O)(=O)N(Cc2ccccn2)Cc2ccco2)cc1 | 4 | -10 | 18 | -13
O=C(O)c1ccccc1S(=O)(=O)NCC(O)COc1ccc(Br)cc1 (stereo unspecified) | -6 | 32 | 0 | 11
CCOC(=O)c1[nH]c2c(c1C)C(=O)CC(c1ccc(OC)c(OC)c1)C2 (stereo unspecified) | x | -17 | 20 | -23
CCCCCCn1c(NCC)nc2c1c(=O)n(C)c(=O)n2C | 78* | -44 | 23 | -47
CCOC(=O)c1ccc(NC(=O)c2nn(C)cc2Br)cc1 | 1 | 76* | -7 | 47
N#Cc1c(/N=C/c2ccco2)sc2c1CCC2 | 3 | -13 | 14 | 29
COc1ccccc1NS(=O)(=O)c1ccc(NC(C)=O)cc1 | -3 | 11 | 6 | 5
O=C(Nc1ccc(Nc2ccccc2)cc1)c1ccco1 | 5 | 60* | -51 | 87*
Cc1ccc(-c2nc3ccccc3[nH]2)s1 | 16 | 50* | -41 | 39
CCCOC(=O)C1=C(C)NC2=C(C(=O)CCC2)C1c1cccc(OC)c1OC (stereo unspecified) | 0 | -10 | 14 | -3
COc1ccc(NC(=O)c2cnc3ccccn3c2=O)cc1OC | -6 | 53* | -2 | 18
COC(=O)C1(CCSC)NC(c2ccco2)C2C(=O)N(C)C(=O)C21 (stereo unspecified) | 1 | -12 | 13 | -3
Cc1ccc(NC2=NC(c3ccco3)n3c(nc(C)cc3=O)N2)c(C)c1 (stereo unspecified) | 2 | 42 | 11 | 7
COC(=O)c1ccc(NC(=O)Cn2nnc3ccccc32)cc1 | 12 | 42 | -11 | 76*
CCN(CC)c1ccc(C(=O)n2cnc3ccccc32)cc1 | 31 | 39 | 8 | 64*
Clc1cccc2sc(N3CCCC3)nc12 | 4 | 22 | -11 | 50*
COc1cccc(C=Nc2cccnc2)c1O | 0 | -13 | 46* | -4
O=C(CSc1ncn(-c2ccccc2)n1)c1cccs1 | 6 | 49* | -13 | 41
c1ccc(N2CCN(c3nc4cc5c(cc4s3)OCO5)CC2)cc1 | 3 | 70* | -39 | 55*
SMILES | Jurkat viability | RORA act | HEK293 NFkB inh | SF-1 act
Cc1csc2ncc(C(=O)Nc3ccccc3Cl)c(=O)n12 | 4 | 38 | 9 | 25
OCCn1c(-c2ccc3c(c2)OCO3)csc1=Nc1ccccc1 | 16 | 46 | 12 | 51*
O=C(Nc1nnc(CC(=O)N2CCCC2)s1)c1cnccn1 | x | 13 | 5 | -9
C/C=C/COC(=O)c1[nH]c2c(c1C)C(=O)CC(c1ccco1)C2 (stereo unspecified) | 99* | -4 | 29 | -28
COc1cc(C)nc(N(C)S(=O)(=O)c2ccccc2Cl)n1 | x | -10 | x | 6
CC(C)c1cc(C(=O)Nc2cc(Cl)ccc2O)no1 | 54* | 12 | -35 | 23
COC(=O)c1c(NC(=O)c2ccc(C)o2)sc2c1CCCCC2 | -4 | 34 | -20 | 52*
CCSc1nnc(NC(=O)CSc2nc3c(c(=O)n2CCOC)SC(C)C3)s1 (stereo unspecified) | -2 | 2 | 13 | -11
CCOC(=O)N1CCN(C(=O)c2cn(CCOC)c(=O)c3c2c2ccccc2n3C)CC1 | 4 | -18 | 10 | -1
Oc1ccc(-c2nc(-c3ccc(O)c(O)c3)cs2)cc1 | 97* | 39 | 18 | 28
O=C(CSc1nc2ccccc2[nH]1)c1ccc2c(c1)OCO2 | -1 | 51* | 2 | 40
Cc1cccc(-n2cnc3cc(C(=O)N4CCCCC4)ccc32)c1 | x | 16 | 3 | 55*
CN(C)C(=O)CSc1nnc(C23CC4CC(CC(C4)C2)C3)o1 | -4 | 18 | -24 | 88*
CCc1nn(C(C)C(=O)NC(C)CCc2ccco2)c(=O)c2cc3occc3n12 (stereo unspecified) | -4 | -27 | 7 | -15
CC1CC(C)(C)Nc2ccc(OC(=O)c3ccco3)cc21 (stereo unspecified) | 9 | -27 | 58* | -1
CC1(C(=O)NCc2cccnc2)CCC(=O)N1Cc1cccs1 (stereo unspecified) | 2 | 7 | 11 | 2
CCn1c(SCC(=O)c2cc(C)n(CC3CCCO3)c2C)nc2ccccc21 (stereo unspecified) | 0 | -1 | 9 | -11
O=C(O)CCC(=O)Nc1nc(-c2ccccc2)cs1 | -4 | 1 | 10 | -6
O=C(Cc1cccs1)N(Cc1ccco1)C1(C(=O)NC2CCCC2)CCCCC1 | x | -21 | 12 | 6
CCc1ccc(-c2ccc(C(=O)O)cc2)nc1 | -6 | 38 | -29 | 85*
CCNc1nc(N)nc(Oc2ccc(C(=O)OC)cc2)n1 | 1 | 56* | -6 | 44
COc1ccc(-c2nnc(SCC(=O)Nc3ncc(C)s3)n2-c2ccccc2)cc1OC | 50* | 18 | 12 | 33
O=C1C2C3C=CC(C3)C2C(=O)N1c1ccc(-c2nc3ccccc3o2)cc1 (stereo unspecified) | -2 | 73* | -28 | 41
Cn1c(Cn2c(=O)sc3ccccc32)nnc1SCC(=O)NCc1ccccc1Cl | -1 | -15 | 5 | -24
c1cncc(-c2nc(-c3ccc4c(c3)OCO4)cs2)c1 | x | 40 | -6 | 49
SMILES | Jurkat viability | RORA act | HEK293 NFkB inh | SF-1 act
Nc1ccccc1SCc1cn2ccccc2n1 | -6 | 49* | -42 | 30
COCc1cc(=O)n2[nH]c(-c3ccccc3)cc2n1 | 2 | 22 | -1 | 30
O=C(C1CCCN(c2ncccn2)C1)N1CCc2ccccc21 (stereo unspecified) | 0 | 5 | 12 | -4
COc1ccc(-c2cnc(N)nc2-c2ccc(OC)cc2O)cc1 | 9 | 4 | 16 | 13
O=C(Nc1ccc2c(c1)CCC2)C1CCCN(c2ncccn2)C1 (stereo unspecified) | -1 | 31 | -15 | 69*
CC(=O)c1cccc(NC(=O)c2cc(C(C)C)on2)c1 | -4 | 55* | -21 | 74*
Cc1onc(-c2ccccc2)c1C(=O)Nc1cc(C(F)(F)F)ccc1N1CCOCC1 | 87* | 24 | 12 | -2
O=C(CCNS(=O)(=O)c1cccc2nonc12)NCc1cccs1 | x | -2 | 2 | 3
CC(C)CNc1nc2c(c(=O)n(C)c(=O)n2C)n1Cc1cccc(Br)c1 | x | -10 | x | -16
COc1cc2ccccc2cc1C(=O)Nc1ccc(N2CCN(C)CC2)cc1 | -1 | 59* | -16 | 36
CCNC(=O)NC(=O)COC(=O)c1ccccc1SCC(=O)NC(=O)NCC | -6 | 31 | -27 | 69*
O=C(c1cccc(F)c1)N1CCN(c2cccc(C(F)(F)F)c2)CC1 | -4 | 9 | 4 | -6
